Assay outcomes from PubChem.
APP 5'UTR act = activates APP 5'UTR luciferase reporter | SH-SY5Y APP 5'UTR luciferase reporter, luminescence; zero percent = DMSO vehicle wells | activation, % at 2 µM | hit rate 1% among 190,000;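 active = activation above a set limit, based on mean plus 3 SD of controls, cut at about 140% in these data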
STAT3 inh = STAT3 signaling inhibition; AID 862; inhibition, % at 5.5 µM; hit rate 0.89% among 190,000; U3A cells, IL-6 STAT3-luciferase reporter, luminescence; host cell line lacks STAT1;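 active = inhibition above the mean inhibition across all screened compounds plus 3 SD, cut at about 44% in these data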;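 also: 0% = DMSO only wells and 100% = 100 µM nifuroxazide control wells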
STAT1 activator = activators of IFN-gamma induced STAT1 signaling | NIH 3T3 STAT1-luciferase reporter, luminescence; 100% = IFN-gamma alone, no compound | activation (% of control), % at 5.5 µM | hit rate 2.6% among 200,000 | AID 932;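 active = activation above the screen-wide mean activation plus 3 SD, cut at about 130% in these data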;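 also: raw ratio to IFN-gamma control signal so 100% means no change and 0% no light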
STAT3 activator = activators of IL-6 induced STAT3 signaling. activation (% of control), % at 5.6 µM. AID 871. U3A cells, IL-6 STAT3-luciferase reporter, luminescence; 100% = signal with IL-6 EC80 alone. hit rate 0.91% among 190,000;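 active = activation above the screen-wide mean of compound activation plus 3 SD, cut at about 130% in these data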;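 also: 0% = background luminescence of wells with medium and substrate only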
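Material: STAT3-luciferase reporter U3A cells. Controls: IL-6-treated wells, 100% activation. Read-out: % activation versus median of IL-6-stimulated wells. Probe or stimulus: IL-6 stimulus at 33 ng/mL final. Timing: compound 1 h, then IL-6 6 h at 37 °C. Signal: reporter luminescence signal.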
STAT1 inh-1 = reduces IFN-gamma driven STAT1 reporter signal | NIH 3T3 STAT1-luciferase reporter, luminescence | inhibition, % at 5.5 µM | hit rate 0.35% among 200,000 | AID 920;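 active = inhibition above a set limit, the mean inhibition across all tested compounds plus 3 SD, cut at about 34% in these data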;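 also: 0% = IFN-gamma with DMSO and 100% = IFN-gamma with 300 µM nifuroxazide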
NF-kB expr up = raises NF-kB expression in human neuronal cells | fold change at 12.5 µM | hit rate 1.6% among 190,000 | NF-kB reporter expression; hits give high values; in the data active = fold change above about 3.3
STAT1 inh-2 = confirmation of STAT1 signaling inhibitors; shares compounds with STAT1 inh-1; NIH 3T3 STAT1-luciferase reporter, IFN-gamma, luminescence; inhibition, % at 5.5 µM; hit rate 55% among 200; AID 1263;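 active = triplicate mean inhibition exceeding the hit cutoff computed for the primary STAT1 screen, cut at about 35% in these data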;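 also: 0% = DMSO with IFN-gamma and 100% = 300 µM nifuroxazide with IFN-gamma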
NFkB inh STAT1ct = inhibits NF-kappaB, counter-screen to STAT1 inhibitors; shares compounds with STAT1 inh-1; HEK293T NF-kB luciferase reporter, TNF-alpha induced, luminescence; inhibition, % at 5.7 µM; hit rate 30% among 200; AID 1303;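 active = inhibition above the mean of solvent-only control wells plus 3 SD of those wells, cut at about 15% in these data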;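 also: 0% = DMSO with TNF-alpha and 100% = MG-132 control with TNF-alpha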
STAT3 inh STAT1c = STAT3 inhibition in STAT1 inhibitor counter-screen. shares compounds with STAT1 inh-1. U3A cells, IL-6 STAT3 luciferase reporter, luminescence; cells lacking STAT1. inhibition, % at 5.7 µM. hit rate 20% among 200;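 active = inhibition above the mean of solvent-only control wells plus 3 SD, set per campaign, cut at about 25% in these data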;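 also: 0% = IL-6 plus DMSO and 100% = IL-6 plus nifuroxazide control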
* marks the source's active call; other numbers are inactive results; . = not tested or not shown. Shown are actives, neighbours in structure and some others; about 4.9% of the full set was active somewhere.

SMILES | APP 5'UTR act | STAT3 inh | STAT1 activator | STAT3 activator | STAT1 inh-1 | NF-kB expr up | STAT1 inh-2 | NFkB inh STAT1ct | STAT3 inh STAT1c
COc1ccc(-c2csc(NC(=O)/C(N=Nc3ccccc3)=C(\C)O)n2)cc1 | 3 | -6 | 110 | 107 | -10 | 2.1 | . | . | .
CCOC(=O)N1CCN(C(=O)c2ccc(-n3c(=S)[nH]c4ccccc4c3=O)cc2)CC1 | 9 | 20 | 49 | 86 | 60* | 0.87 | 48* | 8 | 9
O=C(O)C(Cc1ccccc1)N=Cc1c(O)c2ccccc2oc1=O (stereo not drawn) | -15 | 10 | 63 | 95 | 41* | 0.98 | 19 | -5 | -24
CC(=O)c1cnc2ncnn2c1C | 12 | 8 | 105 | 96 | -5 | 1.2 | . | . | .
O=C(CCc1ccccc1)Nc1ccccc1 | 29 | 10 | 114 | 95 | -17 | 1.9 | . | . | .
COc1ccc(-n2c(SCc3ccccn3)nc3c(c2=O)SCC3)cc1OC | -14 | 5 | 63 | 107 | 40* | 0.86 | 30 | -2 | -24
CCOC(=O)N1CCN(C(=O)c2ccc3c(=O)n(-c4cc(OC)ccc4OC)c(=S)[nH]c3c2)CC1 | -19 | 7 | 55 | 98 | 48* | 0.87 | 19 | -6 | -3
Cc1cccc(NC(=O)CNC(=O)COc2cc(F)ccc2[N+](=O)[O-])c1C | -16 | 3 | 99 | 99 | -1 | 0.94 | . | . | .
O=C(O)c1cccc(N/N=C/c2cccs2)c1 | -9 | 22 | 46 | 83 | 60* | 15* | 43* | 79* | -24
CSCCC(NC(=O)c1cccc([N+](=O)[O-])c1)c1nc2ccccc2[nH]1 (stereo not drawn) | 0 | -2 | 97 | 105 | 4 | 0.67 | . | . | .
COc1ccc(F)cc1C(=O)C1CCCN(Cc2ccc(Sc3nncn3C)o2)C1 (stereo not drawn) | -11 | -8 | 96 | 113 | 5 | 1 | . | . | .
CCCC(=O)Nc1cccc(-c2nc3ccccc3c(=O)o2)c1 | -2 | 25 | 64 | 82 | 37* | 3.9* | 16 | 5 | 7
CN(C)S(=O)(=O)c1cccc(C(=O)Nc2ccccc2)c1 | 0 | 4 | 106 | 102 | -8 | 1.3 | . | . | .
CC(C)NOC(=O)c1ccc(Cl)cc1 | -8 | 11 | 102 | 99 | -4 | 1.2 | . | . | .
C=CCOc1ccc(/C=N/NC(=O)C(=O)Nc2ccccn2)cc1OC | -13 | 2 | 100 | 98 | 0 | 1 | . | . | .
O=C(Nc1ccc(S(=O)(=O)N2CCCC2)cc1)C1CCCN1C(=O)c1cccs1 (stereo not drawn) | 13 | 2 | 98 | 100 | 1 | 1.2 | . | . | .
COc1ccc(NC(=O)CCc2nc3ccccc3[nH]2)cc1 | 13 | 6 | 106 | 106 | -7 | 1.7 | . | . | .
COc1cc(/C=N/Nc2nc3ccccc3o2)cc(OC)c1O | 18 | 3 | 101 | 99 | -1 | 0.93 | . | . | .
O=C(O)c1ccccc1NC(=O)N1CCOCC1 | 2 | 7 | 101 | 104 | -2 | 1.4 | . | . | .
Cn1nc(CC(=O)NCc2ccc(C(F)(F)F)cc2)c2ccccc2c1=O | 10 | 39 | 76 | 68 | 26 | 0.53 | . | . | .
Cc1ccccc1Nc1nc(N)nc(COC(=O)c2ccc(O)cc2)n1 | 12 | 24 | 103 | 82 | -3 | 1 | . | . | .
CC1(C)Cc2c(ccc3ccccc23)C2=C(C(=O)N3CCCC3)C(=O)C(=O)N21 | 8 | 6 | 61 | 96 | 41* | 0.83 | 41* | 5 | 0
Cc1nc(N)nc(N)c1/C=C/C(C)(C)c1ccc(Cl)cc1 | -70 | 39 | 65 | 69 | 38* | 0.56 | 38* | 28* | 40*
COc1ccccc1-c1cc(C(F)(F)F)nc(S(=O)(=O)CCCC(=O)Nc2cccnc2Cl)n1 | -27 | 8 | 59 | 96 | 43* | 0.97 | 41* | -7 | 4
O=C(c1ccco1)N1CCN(c2ncnc3c2[nH]c2ccccc23)CC1 | 11 | -32 | 59 | 131 | 44* | 0.29 | 47* | 14 | 5
SMILES | APP 5'UTR act | STAT3 inh | STAT1 activator | STAT3 activator | STAT1 inh-1 | NF-kB expr up | STAT1 inh-2 | NFkB inh STAT1ct | STAT3 inh STAT1c
COc1ccc(/C=N/NC(=O)c2ccc3c(c2)OCCO3)cc1[N+](=O)[O-] | -3 | 4 | 109 | 94 | -10 | 1.2 | . | . | .
CCCS(=O)(=O)c1nnnn1-c1cccc(OC)c1 | -62 | 11 | 58 | 95 | 46* | 0.16 | 52* | 24* | 0
COc1ccccc1C(=O)NCC(=O)N/N=C/c1cn[nH]c1-c1ccccc1 | -8 | 8 | 96 | 95 | 2 | 1.1 | . | . | .
O=S(=O)(CC(CN1CCCCC1)N1CCCCC1)c1ccc2ccccc2c1 (stereo not drawn) | -42 | 2 | 65 | 104 | 35* | 2.3 | 15 | -3 | -50
O=C1NC(=S)N/C1=C\c1ccc(N2CCOCC2)cc1 | 10 | 6 | 121 | 96 | -24 | 1.3 | . | . | .
O=C(CSc1nc2c(c(=O)n1-c1ccccc1)SCC2)N1CCN(c2ccccc2)CC1 | 7 | 14 | 59 | 89 | 45* | 0.72 | 53* | 16* | 16
CCCNc1nc(N)nc(-c2cc(Cl)ccc2OC)n1 | -6 | -8 | 97 | 107 | 3 | 0.82 | . | . | .
Cc1ccc(NC(=O)N/C=C/c2ccc(Cl)cc2)cc1 | -7 | 11 | 128 | 97 | -31 | 1.3 | . | . | .
O=C(CCNC(=O)c1ccccc1)Nc1cccnc1 | 3 | 11 | 102 | 95 | -4 | . | . | . | .
CCOC(=O)N1CCN(C(=O)/C=C/c2c(C)nn(-c3ccc(F)cc3)c2Cl)CC1 | 9 | 15 | 42 | 89 | 62* | 0.94 | 40* | -4 | 12
CCOC(=O)C(=CNc1cc(C)nn1-c1ccc(Cl)cc1)C(=O)OCC | 1 | 2 | 46 | 104 | 59* | 0.64 | 55* | 17* | 1
Cc1ccccc1-c1noc(N)c1C#N | -4 | 3 | 68 | 100 | 35* | 1.6 | 42* | -4 | 2
COc1ccc(-n2cc(-c3ccccc3)c3c(N4CCOCC4)ncnc32)cc1 | -10 | 25 | 58 | 81 | 44* | 0.3 | 28 | 2 | -60
c1csc(-c2nn3cnnc3c3ccccc23)c1 | 0 | 1 | 100 | 101 | -1 | 1.1 | . | . | .
